Results: ChEMBL document CHEMBL4052694, “Discovery of novel 5-oxa-2,6-diazaspiro[3.4]oct-6-ene derivatives as potent, selective, and orally available somatostatin receptor subtype 5 (SSTR5) antagonists for treatment of type 2 diabetes mellitus” (Bioorg Med Chem, 2017)
Converted amounts (≈) assume the structure as drawn.

Experiments:
[1] = target: T1, Somatostatin receptor type 5 (Mus musculus, UniProt O08858); assay: Antagonist activity at mouse SSTR5 expressed in CHO cells assessed as inhibition of SST14-induced forskolin-stimulated intracellular cAMP level incubated for 15 mins followed by forskolin stimulation for 30 mins by HTRF assay; format: functional, cell-based
T1 sequence (O08858 whole entry): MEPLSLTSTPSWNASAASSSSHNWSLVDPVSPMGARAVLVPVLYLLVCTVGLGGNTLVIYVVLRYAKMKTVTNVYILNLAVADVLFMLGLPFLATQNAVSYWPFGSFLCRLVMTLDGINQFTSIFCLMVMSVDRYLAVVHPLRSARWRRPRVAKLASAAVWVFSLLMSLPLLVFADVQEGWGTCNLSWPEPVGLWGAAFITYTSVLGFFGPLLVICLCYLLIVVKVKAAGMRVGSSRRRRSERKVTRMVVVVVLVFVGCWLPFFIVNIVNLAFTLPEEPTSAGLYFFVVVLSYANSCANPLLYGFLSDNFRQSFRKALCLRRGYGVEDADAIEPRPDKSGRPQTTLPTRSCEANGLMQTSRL

[2] = target: Somatostatin receptor type 5 (Homo sapiens, UniProt P35346); assay: Antagonist activity at human SSTR5 expressed in CHO cells assessed as inhibition of SST14-induced forskolin-stimulated intracellular cAMP level incubated for 15 mins followed by forskolin stimulation for 30 mins by HTRF assay; format: functional, cell-based
Somatostatin receptor type 5 (Homo sapiens, UniProt P35346), sequence (P35346 whole entry): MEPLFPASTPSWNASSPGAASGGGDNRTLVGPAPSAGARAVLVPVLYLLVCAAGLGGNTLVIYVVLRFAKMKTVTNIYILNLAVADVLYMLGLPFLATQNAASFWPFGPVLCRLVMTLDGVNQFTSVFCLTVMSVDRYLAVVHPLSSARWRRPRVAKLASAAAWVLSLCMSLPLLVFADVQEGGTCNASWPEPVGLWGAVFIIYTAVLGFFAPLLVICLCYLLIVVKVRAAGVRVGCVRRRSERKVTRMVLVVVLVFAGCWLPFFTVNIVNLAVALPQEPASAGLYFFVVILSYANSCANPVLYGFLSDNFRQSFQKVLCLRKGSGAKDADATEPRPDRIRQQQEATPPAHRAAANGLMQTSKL

hERG (KCNH2) = hERG (KCNH2) (Homo sapiens, UniProt Q12809); assay: Inhibition of human ERG expressed in CHO cells assessed as decrease in peak tail current at 30 uM after 5 mins at -80 mV holding potential by patch clamp assay relative to control; format: cell-based; conditions: CHO cells expressing human ERG
hERG (KCNH2), sequence (Q12809 whole entry): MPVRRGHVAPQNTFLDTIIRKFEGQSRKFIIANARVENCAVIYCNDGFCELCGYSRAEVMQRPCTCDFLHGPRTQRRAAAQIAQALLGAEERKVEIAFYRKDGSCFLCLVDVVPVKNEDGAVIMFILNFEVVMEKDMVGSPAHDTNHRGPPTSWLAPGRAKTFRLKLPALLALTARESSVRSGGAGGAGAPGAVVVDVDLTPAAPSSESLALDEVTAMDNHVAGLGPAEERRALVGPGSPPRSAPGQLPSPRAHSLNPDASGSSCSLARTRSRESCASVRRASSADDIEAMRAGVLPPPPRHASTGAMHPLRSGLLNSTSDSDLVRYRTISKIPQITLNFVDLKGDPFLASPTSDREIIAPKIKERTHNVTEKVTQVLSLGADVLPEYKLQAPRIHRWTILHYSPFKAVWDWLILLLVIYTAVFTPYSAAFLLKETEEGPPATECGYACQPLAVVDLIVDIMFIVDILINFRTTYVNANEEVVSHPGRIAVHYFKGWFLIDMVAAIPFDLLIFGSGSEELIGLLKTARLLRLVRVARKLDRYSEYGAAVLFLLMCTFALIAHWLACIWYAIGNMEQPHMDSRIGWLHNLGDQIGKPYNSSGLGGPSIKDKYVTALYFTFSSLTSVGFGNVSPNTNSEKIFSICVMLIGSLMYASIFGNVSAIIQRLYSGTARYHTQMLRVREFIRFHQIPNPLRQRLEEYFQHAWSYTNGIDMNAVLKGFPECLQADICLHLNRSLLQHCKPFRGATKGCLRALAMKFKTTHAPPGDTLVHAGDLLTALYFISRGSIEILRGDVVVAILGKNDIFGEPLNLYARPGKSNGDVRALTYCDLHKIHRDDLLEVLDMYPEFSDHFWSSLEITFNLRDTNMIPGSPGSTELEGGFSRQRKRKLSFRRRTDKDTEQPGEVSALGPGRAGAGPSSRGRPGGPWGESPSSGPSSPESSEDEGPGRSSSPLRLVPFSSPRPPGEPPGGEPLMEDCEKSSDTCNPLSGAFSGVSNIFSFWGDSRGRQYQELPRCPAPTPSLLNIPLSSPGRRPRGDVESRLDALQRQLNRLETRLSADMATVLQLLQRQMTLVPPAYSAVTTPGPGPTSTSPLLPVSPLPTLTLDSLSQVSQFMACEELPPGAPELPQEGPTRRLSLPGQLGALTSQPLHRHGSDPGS
Outline: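 hERG-expressing CHO cells grown at 32 °C in Ham's F-12 with 10% FBS and Geneticin. Population patch clamp, perforated with 100 µg/mL amphotericin B. PBS with Ca/Mg outside; 140 mM KCl, 2 mM MgCl2, 1 mM EGTA, 20 mM HEPES pH 7.3 inside. Holding -80 mV, step to 40 mV for 2 s, then -50 mV for 2 s. Peak tail current compared before and after 5 min with compound at 30 µM, n = 4.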

[3] = 1-octanol/aqueous buffer solution partition coefficient, log D of the compound at pH 7.4 by UV-vis/HPLC method; format: physicochemical
Outline: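 Octanol/buffer partition coefficient at pH 7.4, estimated chromatographically by HPLC with UV–vis detection, using conditions adapted from a published method.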

[4] = Solubility of the compound in aqueous buffer solution at pH 6.8 after 18 hrs by HPLC analysis; format: physicochemical
Outline: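 0.4 mg compound in 0.4 mL aqueous buffer, pH 6.8 (Japanese Pharmacopoeia second disintegration fluid). Shaken at 500 rpm at 37 °C for 18 h, then filtered; dissolved concentration measured by HPLC.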

CCOc1cc(CN2CC3(CC(c4cccc(C(=O)O)c4)=NO3)C2)cc(OCC)c1-c1ccc(F)cc1
IC50 [1]: 0.26 µM | IC50 [2]: 0.55 µM

CCOc1cc(CN2CC3(CC(N4CC(C(=O)O)C4)=NO3)C2)cc(OCC)c1-c1ccc(F)cc1
IC50 [1]: 0.12 µM | inhibition at 5 min, 30 µM (hERG (KCNH2)): 8.1% | IC50 [2]: 0.2 µM | logD [3]: 2.9

CCOc1cc(CN2CC3(CC(c4ccc(C(=O)O)cc4)=NO3)C2)cc(OCC)c1-c1ccc(F)cc1
IC50 [1]: 0.033 µM | inhibition at 5 min, 30 µM (hERG (KCNH2)): 65% | solubility at 18 h [4]: 1.3 µg/mL (≈ 2.58 µM) | IC50 [2]: 0.009 µM | logD [3]: 3.3

CCOc1cc(C(C)N2CC3(CC(c4ccc(C(=O)O)cc4)=NO3)C2)cc(OCC)c1-c1ccc(F)cc1 (stereo not drawn)
IC50 [1]: 2 µM | inhibition at 5 min, 30 µM (hERG (KCNH2)): 14% | IC50 [2]: 0.095 µM | logD [3]: 3.6

CCOc1cc(C(=O)N2CC3(CC(c4ccc(C(=O)O)cc4)=NO3)C2)cc(OCC)c1-c1ccc(F)cc1
IC50 [1]: > 10 µM | inhibition at 5 min, 30 µM (hERG (KCNH2)): 7.9% | IC50 [2]: > 10 µM | logD [3]: 2.8

CCOc1cc(CN2CC3(CC(c4ccccc4C(=O)O)=NO3)C2)cc(OCC)c1-c1ccc(F)cc1
IC50 [1]: > 10 µM | inhibition at 5 min, 30 µM (hERG (KCNH2)): 4.5% | IC50 [2]: > 10 µM | logD [3]: 3.1

CCOc1cc(CN2CC3(CC(c4ccc(CO)cc4)=NO3)C2)cc(OCC)c1-c1ccc(F)cc1
IC50 [1]: 0.43 µM | IC50 [2]: 1 µM

CCOc1cc(CN2CC3(CC([C@H]4CC[C@@H](C(=O)O)CC4)=NO3)C2)cc(OCC)c1-c1ccc(F)cc1
IC50 [1]: 0.21 µM | inhibition at 5 min, 30 µM (hERG (KCNH2)): 33% | IC50 [2]: 0.13 µM | logD [3]: 3.3

CCOc1cc(CN2CC3(CC(c4ccc(C(N)=O)cc4)=NO3)C2)cc(OCC)c1-c1ccc(F)cc1
IC50 [1]: 0.15 µM | IC50 [2]: 0.15 µM

CCOc1cc(CN2CC3(CC(c4ccccc4)=NO3)C2)cc(OCC)c1-c1ccc(F)cc1
IC50 [1]: 0.98 µM | IC50 [2]: 2.8 µM
